The text below walks through data of ChEMBL document CHEMBL3804807, “Purine analogs as phosphatidylinositol 4-kinase IIIβ inhibitors” (Bioorg Med Chem Lett, 2016).

Data set [1] is described as follows: Cytotoxicity against human HeLa cells. Format: cell-based.
The species named for data set [2] is Homo sapiens. The data set is described as follows: Inhibition of PI4K3 beta (unknown origin) assessed as residual activity at 10 uM by ADP-Glo assay relative to control. The gist of the method: (§1)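 PI4K IIIα and PI4K IIIβ activity read by ADP-Glo assay. Each compound was tested at a single concentration of 10 μM, and residual enzyme activity was expressed relative to control.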

Data set [3] is filed under the species Homo sapiens. The data set is described as follows: Inhibition of PI4K3 alpha (unknown origin) at 10 uM by ADP-Glo assay relative to control. In short, it runs like this:
as §1

For the next data set, the system named is Hepatitis C virus. The data set is described as follows: Antiviral activity against Hepatitis C virus subtype 1b. The class given is functional, organism-based, Hepacivirus hominis. To be noted: genotype 1b.
For another data set, the system named is Coxsackievirus B3. The data set is described as follows: Antiviral activity against Human coxsackievirus B3. Format: functional, organism-based. To be noted: Enterovirus B.
For the next data set, the system named is Human rhinovirus sp. Put plainly: Antiviral activity against Human rhinovirus. The class given is functional, organism-based.

Compound `COc1ccc(-n2c(C(C)C)nc3c(NCCN4CCOCC4)nc(C)nc32)cc1OC` gave a CC50 in data set [1] of more than 50 µM. The Activity in the data set filed under Homo sapiens [2] worked out at 65%. The compound further displayed an inhibition in the data set filed under Homo sapiens [3] of less than 50%. The values for the EC50 in the data set on Hepatitis C virus and in the data set with Coxsackievirus B3 were more than 44 µM and more than 50 µM, respectively.
In data set [1], `COc1ccc(-n2c(C)nc3c(NCCN4CCOCC4)nc(I)nc32)cc1OC` returned a CC50 of more than 50 µM. Moreover, the Activity in the data set listed under Homo sapiens [2] was found to be 33%. The compound further gave an inhibition in the data set filed under Homo sapiens [3] of less than 50%. In addition, the EC50 in the data set on Hepatitis C virus is 10 µM; in the data set on Coxsackievirus B3, 9 µM; with Human rhinovirus sp. it was 16 µM.
With `COc1ccc(-n2c(-c3ccc(C=O)cc3)nc3c(NCCN4CCOCC4)nc(C)nc32)cc1OC`, in data set [1], the cytotoxic concentration (CC50) is more than 50 µM. Besides, the Activity in the data set filed under Homo sapiens [2] stood at 138%. The compound further yielded an inhibition in the data set listed under Homo sapiens [3] of less than 50%. The EC50 in the data set on Hepatitis C virus is more than 44 µM; in the data set with Coxsackievirus B3, more than 50 µM; in the data set with Human rhinovirus sp., more than 50 µM.
In turn, `COc1ccc(-n2c(-c3ccsc3)nc3c(NCCN4CCOCC4)nc(C)nc32)cc1OC` had a CC50 in data set [1] of more than 50 µM. Also, the Activity in the data set listed under Homo sapiens [2] came to 94%. In addition, the inhibition in the data set listed under Homo sapiens [3] was less than 50%. Further, the EC50 was more than 44 µM in the data set with Hepatitis C virus, more than 50 µM in the data set with Coxsackievirus B3 and more than 50 µM in the data set with Human rhinovirus sp..
In data set [1], `COc1ccc(-n2c(C)nc3c(NCCN4CCOCC4)nc(-c4cccnc4)nc32)cc1OC` gave a CC50 of more than 50 µM. Besides, the Activity in the data set filed under Homo sapiens [2] is 36%. Also, the inhibition in the data set filed under Homo sapiens [3] is less than 50%. For the same compound, the EC50 with Hepatitis C virus turned out to be 15 µM; in the data set on Coxsackievirus B3, 14 µM; in the data set on Human rhinovirus sp. it was 3.3 µM.
In turn, `COc1ccc(-n2nnc3c(NCCN4CCOCC4)nc(C)nc32)cc1OC` displayed a CC50 in data set [1] of more than 50 µM. For the same compound, the Activity in the data set listed under Homo sapiens [2] was determined as 31%. The inhibition in the data set filed under Homo sapiens [3] is less than 50%. Also, the EC50 was 33 µM with Hepatitis C virus and 26 µM with Coxsackievirus B3.
The compound `COc1ccc(-n2c(C3CC=CCC3)nc3c(NCCN4CCOCC4)nc(C)nc32)cc1OC` (stereo unspecified) gave a CC50 in data set [1] of more than 50 µM. Besides, the Activity in the data set filed under Homo sapiens [2] was found to be 75%. In addition, the inhibition in the data set filed under Homo sapiens [3] is less than 50%. Besides, the EC50 in the data set with Hepatitis C virus was more than 44 µM; with Coxsackievirus B3, more than 50 µM; with Human rhinovirus sp., more than 50 µM.
Take `COc1ccc(-n2c(C)nc3c(NCCN4CCOCC4)nc(-c4ccc(F)cc4)nc32)cc1OC`: the CC50 in data set [1] was more than 50 µM. Besides, the Activity in the data set filed under Homo sapiens [2] was 66%. The compound also registered an inhibition in the data set listed under Homo sapiens [3] of less than 50%. Moreover, the EC50 in the data set with Hepatitis C virus was 4.4 µM; in the data set with Coxsackievirus B3, 27 µM; with Human rhinovirus sp., 3.4 µM.
In the case of `COc1ccc(-n2c(-c3ccc(F)cc3)nc3c(NCCN4CCOCC4)nc(C)nc32)cc1OC`, the CC50 in data set [1] was more than 50 µM. Moreover, the Activity in the data set filed under Homo sapiens [2] came to 78%. Moreover, in the data set filed under Homo sapiens [3], the inhibition was less than 50%. For the same compound, the figures for the EC50 in the data set with Hepatitis C virus, in the data set on Coxsackievirus B3 and in the data set on Human rhinovirus sp. were more than 44 µM, more than 50 µM and more than 50 µM, respectively.
As to `COc1ccc(-n2cnc3c(NCCN4CCOCC4)nc(C)nc32)cc1OC`, the CC50 in data set [1] is more than 50 µM. In addition, the Activity in the data set filed under Homo sapiens [2] turned out to be 26%. The same compound registered an inhibition in the data set listed under Homo sapiens [3] of less than 50%. Besides, the EC50 came out at 11.5 µM in the data set with Hepatitis C virus and 34 µM with Coxsackievirus B3.
On to `COc1ccc(-n2nnc3c(NCCN4CCOCC4)ncnc32)cc1OC`, for which, in data set [1], the CC50 is more than 50 µM. Further, in the data set listed under Homo sapiens [2], the Activity came to 41%. The inhibition in the data set filed under Homo sapiens [3] is less than 50%. For the same compound, the EC50 is 32 µM with Hepatitis C virus and more than 50 µM with Coxsackievirus B3.
As for `COc1ccc(-n2c(-c3ccc(C#N)cc3)nc3c(NCCN4CCOCC4)nc(C)nc32)cc1OC`, the CC50 in data set [1] is more than 50 µM. In addition, in the data set filed under Homo sapiens [2], the Activity worked out at 97%. In the data set filed under Homo sapiens [3], this compound showed an inhibition of less than 50%. The EC50 in the data set with Hepatitis C virus is more than 44 µM; in the data set on Coxsackievirus B3, more than 50 µM; in the data set on Human rhinovirus sp., more than 50 µM.
`COc1ccc(-n2c(OC)nc3c(NCCN4CCOCC4)nc(C)nc32)cc1OC` yielded a CC50 in data set [1] of more than 50 µM. In the data set filed under Homo sapiens [2], the Activity amounted to 86%. In addition, the inhibition in the data set listed under Homo sapiens [3] is less than 50%. Besides, the EC50 was more than 44 µM in the data set with Hepatitis C virus, more than 50 µM with Coxsackievirus B3 and more than 50 µM in the data set on Human rhinovirus sp..
`COc1ccc(-n2c(C(F)(F)F)nc3c(NCCN4CCOCC4)nc(C)nc32)cc1OC` displayed a CC50 in data set [1] of more than 50 µM. Moreover, the Activity in the data set filed under Homo sapiens [2] stood at 99%. This compound returned an inhibition in the data set filed under Homo sapiens [3] of less than 50%. In addition, the figures for the EC50 in the data set with Hepatitis C virus, with Coxsackievirus B3 and in the data set on Human rhinovirus sp. were more than 44 µM, more than 50 µM and more than 50 µM, respectively.
Compound `COc1ccc(-n2ccc3c(NCCN4CCOCC4)ncnc32)cc1OC` yielded a CC50 in data set [1] of more than 50 µM. For the same compound, in the data set filed under Homo sapiens [2], the Activity amounted to 74%. In the data set listed under Homo sapiens [3], this compound yielded an inhibition of less than 50%. Further, the EC50 in the data set with Hepatitis C virus is 22 µM; in the data set with Coxsackievirus B3, more than 50 µM.
As for `COc1ccc(Cn2c(C)nc3c(NCCN4CCOCC4)nc(C)nc32)cc1OC`, the CC50 in data set [1] is more than 50 µM. The Activity in the data set listed under Homo sapiens [2] amounted to 126%. This compound returned an inhibition in the data set filed under Homo sapiens [3] of less than 50%. Also, the EC50 with Hepatitis C virus was 43 µM; in the data set on Coxsackievirus B3 it was more than 50 µM; in the data set with Human rhinovirus sp., more than 50 µM.
Regarding `COc1ccc(-n2c(CO)nc3c(NCCN4CCOCC4)nc(C)nc32)cc1OC`, the CC50 in data set [1] was more than 50 µM. Besides, the Activity in the data set listed under Homo sapiens [2] turned out to be 62%. This compound also returned an inhibition in the data set listed under Homo sapiens [3] of less than 50%. Also, the values for the EC50 with Hepatitis C virus and with Coxsackievirus B3 were more than 44 µM and more than 50 µM, respectively.
On to `COc1ccc(-n2c(-c3ccc(OCc4ccccc4)cc3)nc3c(NCCN4CCOCC4)nc(C)nc32)cc1OC`, for which the CC50 in data set [1] amounted to 26 µM. For the same compound, the Activity in the data set listed under Homo sapiens [2] is 112%. The same compound gave an inhibition in the data set filed under Homo sapiens [3] of less than 50%. The EC50 in the data set on Hepatitis C virus is more than 44 µM; in the data set with Human rhinovirus sp. it was 9.6 µM.
`COc1ccc(-n2c(-c3ccc(CO)cc3)nc3c(NCCN4CCOCC4)nc(C)nc32)cc1OC`: the CC50 in data set [1] was more than 50 µM. The Activity in the data set filed under Homo sapiens [2] worked out at 103%. The compound also yielded an inhibition in the data set listed under Homo sapiens [3] of less than 50%. Besides, the EC50 in the data set on Hepatitis C virus is more than 44 µM; in the data set with Coxsackievirus B3 it was more than 50 µM; in the data set on Human rhinovirus sp. it was more than 50 µM.
In turn, `COc1ccc(-n2c(C#Cc3ccccc3)nc3c(NCCN4CCOCC4)nc(C)nc32)cc1OC` had a CC50 in data set [1] of more than 50 µM. Further, in the data set listed under Homo sapiens [2], the Activity worked out at 96%. This compound also showed an inhibition in the data set filed under Homo sapiens [3] of less than 50%. The EC50 with Hepatitis C virus was 30 µM; in the data set on Coxsackievirus B3, more than 50 µM; in the data set on Human rhinovirus sp., more than 50 µM.
Turning to `COc1ccc(-n2c(I)nc3c(NCCN4CCOCC4)nc(C)nc32)cc1OC`, the CC50 in data set [1] was more than 50 µM. Also, the Activity in the data set listed under Homo sapiens [2] stood at 38%. Further, the inhibition in the data set listed under Homo sapiens [3] was less than 50%. In addition, the figures for the EC50 with Hepatitis C virus, with Coxsackievirus B3 and with Human rhinovirus sp. were 20 µM, 40 µM and more than 50 µM, respectively.
Compound `COc1ccc(-n2c(C)nc3c(NCCN4CCOCC4)nc(-c4cccc(Cl)c4)nc32)cc1OC` returned a CC50 in data set [1] of more than 50 µM. Moreover, the Activity in the data set filed under Homo sapiens [2] amounted to 67%. Also, the inhibition in the data set listed under Homo sapiens [3] is less than 50%. Also, the EC50 in the data set on Hepatitis C virus is 5 µM; in the data set with Coxsackievirus B3, more than 50 µM; in the data set on Human rhinovirus sp., 9 µM.
Regarding `COc1ccc(-n2c(-c3ccc(O)cc3)nc3c(NCCN4CCOCC4)nc(C)nc32)cc1OC`, the CC50 in data set [1] was more than 50 µM. For the same compound, in the data set listed under Homo sapiens [2], the Activity was 125%. Also, the inhibition in the data set filed under Homo sapiens [3] was less than 50%. Further, the EC50 was more than 44 µM in the data set with Hepatitis C virus, more than 50 µM in the data set with Coxsackievirus B3 and more than 50 µM with Human rhinovirus sp..
In the case of `COc1ccc(-n2c(C)nc3c(NCCN4CCOCC4)nc(-c4ccsc4)nc32)cc1OC`, the CC50 in data set [1] is more than 50 µM. Also, the Activity in the data set listed under Homo sapiens [2] stood at 46%. In the data set listed under Homo sapiens [3], this compound showed an inhibition of less than 50%. Moreover, the values for the EC50 with Hepatitis C virus and in the data set on Human rhinovirus sp. were 23 µM and more than 50 µM, respectively.
